Active and inactive are the calls of the source. No cut-off for these calls is given here.
What was measured:
[1] = molecular target: T1, Muscarinic acetylcholine receptor M1 (Rattus norvegicus, UniProt P08482); assay: Displacement of [3H]QNB from muscarinic M1 receptor Wistar rat cortex synaptosomal membrane
T1 sequence (P08482 whole entry): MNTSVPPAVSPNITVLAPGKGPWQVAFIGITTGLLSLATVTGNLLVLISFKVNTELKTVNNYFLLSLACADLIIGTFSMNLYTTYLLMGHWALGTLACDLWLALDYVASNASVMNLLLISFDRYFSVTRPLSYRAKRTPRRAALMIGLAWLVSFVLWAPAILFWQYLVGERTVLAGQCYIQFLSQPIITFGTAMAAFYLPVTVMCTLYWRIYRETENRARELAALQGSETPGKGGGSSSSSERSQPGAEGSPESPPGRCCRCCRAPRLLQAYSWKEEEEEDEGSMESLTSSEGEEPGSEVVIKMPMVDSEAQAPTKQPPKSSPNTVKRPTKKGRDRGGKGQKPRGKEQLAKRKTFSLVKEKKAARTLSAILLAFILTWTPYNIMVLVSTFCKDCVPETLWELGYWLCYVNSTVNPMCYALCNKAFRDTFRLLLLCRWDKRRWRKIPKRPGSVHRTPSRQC
Procedure, shortened: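 Male Wistar rat cortex synaptosomal membranes were prepared in Tris–HCl 50 mmol/L pH 7.4 with 0.32 mol/L sucrose, spun at 1000g then 32,000g at 4 °C, and resuspended in 50 mmol/L phosphate buffer pH 7.4 with MgCl2. Membrane protein was incubated with 0.2 nM [3H]QNB and displacer for 2 h at 37 °C, then GF/B filtered and counted by scintillation. IC50 and Ki were obtained by curve analysis.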

Rattus norvegicus [2] = species: Rattus norvegicus; assay: Reversal of scopolamine-induced learning impairment and memory loss in Wistar rat on elevated plus maze assessed as transfer latency time on day 1 relative to control; type: functional
Procedure, shortened: (§1)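 Elevated plus maze, male Wistar rats. Scopolamine alone or with compound was given 30 min before a 90 s exploration, and saline 0.9% was given to controls. Transfer latency from the open-arm end to a closed arm was timed on day 1, then retested in the same animals on day 2. Mean ± SEM.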

Rattus norvegicus [3] = species: Rattus norvegicus; assay: Effect on scopolamine-induced spartial working memory loss in Wistar rat on Y maze assessed as alteration behavior; type: functional
Procedure, shortened: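 Y maze, male Wistar rats, 200–250 g. Compound plus scopolamine was given 30 min before free exploration. Arm entries were recorded visually. Alternation was scored as successive entries into all three arms over overlapping triplets. Percent alternation = actual alternations / (total entries − 2) × 100.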

Rattus norvegicus [4] = species: Rattus norvegicus; assay: Reversal of scopolamine-induced learning impairment and memory loss in Wistar rat on elevated plus maze assessed as transfer latency time on day 2 relative to control; type: functional; procedure, shortened: as §1
Cortex = assay: Stimulation of (1,4,5)-trisphosphate formation in Wistar rat cerebral cortex relative to basal; type: functional; design: concentration or dose not given beside the values
Procedure, shortened: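 Rat cerebral cortex slices were labelled with [3H]myoinositol, then stimulated with compound at 1–500 µmol/l. Basal IP3 was measured, and acetylcholine iodide served as the reference stimulus. [3H]IP3 formed was counted by liquid scintillation. Values are mean and SD of three experiments, each run in duplicate.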

Rattus norvegicus [5] = species: Rattus norvegicus; assay: Reversal of scopolamine-induced memory loss in Wistar rat assessed as reduction of number of mistakes relative to control; type: functional
Procedure, shortened: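 Passive avoidance step-down task run on male Wistar rats, 200–250 g, n = 8, with scopolamine-induced memory loss. Mistakes were counted. The dose range tested was 0.05–0.2 mg/kg, and 0.1 mg/kg was used in the in vivo studies.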

COc1ccc(NC(=S)N2CCOC(C3=CCCN(C)C3)C2)cc1 (centres undefined)
IC50 [1]: 15 µM | Ki [1]: 4 µM | Activity (Rattus norvegicus [2]): Active | Activity (Rattus norvegicus [3]): 60% | Activity (Rattus norvegicus [4]): Active | Activity (Cortex): 178% | Activity (Rattus norvegicus [5]): 10

CN1CCC=C(C2CN(C(=S)Nc3ccc(Cl)cc3Cl)CCO2)C1 (centres undefined)
IC50 [1]: 112 µM | Ki [1]: 31 µM | Activity (Cortex): 116% | Activity (Rattus norvegicus [5]): Active

CC(=O)OCC[N+](C)(C)C [ACETYLCHOLINE]
Activity (Cortex): 268%

COc1cccc(NC(=S)N2CCOC(C3=CCCN(C)C3)C2)c1 (centres undefined)
IC50 [1]: 120 µM | Ki [1]: 41 µM | Activity (Cortex): 106% | Activity (Rattus norvegicus [5]): Active

COc1ccccc1NC(=S)N1CCOC(C2=CCCN(C)C2)C1 (centres undefined)
IC50 [1]: 362 µM | Ki [1]: 98 µM | Activity (Cortex): 100%

CN1CCC=C(C2CN(C(=S)Nc3ccc(F)cc3)CCO2)C1 (centres undefined)
IC50 [1]: 31 µM | Ki [1]: 7 µM | Activity (Rattus norvegicus [2]): Active | Activity (Rattus norvegicus [3]): 61% | Activity (Rattus norvegicus [4]): Active | Activity (Cortex): 155% | Activity (Rattus norvegicus [5]): 11

CN1CCC=C(C2CN(C(=S)Nc3ccc(Cl)cc3)CCO2)C1 (centres undefined)
IC50 [1]: 1.2 µM | Ki [1]: 0.31 µM | Activity (Rattus norvegicus [2]): 34 s | Activity (Rattus norvegicus [3]): 64% | Activity (Rattus norvegicus [4]): 9 s | Activity (Cortex): 216% | Activity (Rattus norvegicus [5]): 10

CN1CCC=C(C2CN(C(=S)Nc3ccccc3)CCO2)C1 (centres undefined)
IC50 [1]: 153 µM | Ki [1]: 49 µM | Activity (Cortex): 101%

CN1CCC=C(C2CN(C(=S)Nc3ccccc3Cl)CCO2)C1 (centres undefined)
IC50 [1]: 515 µM | Ki [1]: 214 µM | Activity (Rattus norvegicus [2]): 60 s | Activity (Rattus norvegicus [4]): 43 s | Activity (Cortex): 100%

CN1CCC=C(C2CN(C(=S)Nc3cccc(Cl)c3)CCO2)C1 (centres undefined)
IC50 [1]: 236 µM | Ki [1]: 85 µM | Activity (Cortex): 103%

CN1CCC=C(C2CN(C(=S)Nc3ccccc3F)CCO2)C1 (centres undefined)
IC50 [1]: 67 µM | Ki [1]: 15 µM | Activity (Rattus norvegicus [3]): 58% | Activity (Cortex): 129% | Activity (Rattus norvegicus [5]): Active
